Measured values reported in ChEMBL document CHEMBL3872215, “Optimization and biological evaluation of aminopyrimidine-based IκB kinase β inhibitors with potent anti-inflammatory effects” (Eur J Med Chem, 2016).
The source made the active and inactive calls. The rule behind the calls is not given here.

Columns and labels:
[1] = biological target: T1, Inhibitor of nuclear factor kappa-B kinase subunit beta (Homo sapiens, UniProt O14920); assay: Inhibition of IKKbeta (unknown origin)
T1 sequence (O14920 whole entry): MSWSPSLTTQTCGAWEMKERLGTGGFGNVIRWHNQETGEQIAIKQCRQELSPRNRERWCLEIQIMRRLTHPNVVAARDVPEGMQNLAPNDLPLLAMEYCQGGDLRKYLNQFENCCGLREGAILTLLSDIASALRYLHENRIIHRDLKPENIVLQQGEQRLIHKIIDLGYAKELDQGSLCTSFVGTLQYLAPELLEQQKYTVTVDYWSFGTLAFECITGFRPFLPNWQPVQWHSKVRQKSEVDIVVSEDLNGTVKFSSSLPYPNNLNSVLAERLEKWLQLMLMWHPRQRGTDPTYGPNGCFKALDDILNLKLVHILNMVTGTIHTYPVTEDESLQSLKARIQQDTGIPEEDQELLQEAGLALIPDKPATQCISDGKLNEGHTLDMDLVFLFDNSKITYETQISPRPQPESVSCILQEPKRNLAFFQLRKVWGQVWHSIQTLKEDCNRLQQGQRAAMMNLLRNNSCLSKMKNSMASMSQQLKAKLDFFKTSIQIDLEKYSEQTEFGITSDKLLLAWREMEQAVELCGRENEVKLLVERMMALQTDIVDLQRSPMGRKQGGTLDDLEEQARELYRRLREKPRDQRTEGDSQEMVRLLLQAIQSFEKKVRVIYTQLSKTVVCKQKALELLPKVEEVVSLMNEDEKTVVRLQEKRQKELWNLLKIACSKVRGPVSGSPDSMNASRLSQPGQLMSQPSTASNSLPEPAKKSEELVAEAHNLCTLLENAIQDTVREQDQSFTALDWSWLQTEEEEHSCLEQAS

[2] = Lipophilicity, logD of the compound at pH 7.4; type: physicochemical; conditions: buffer
[3] = test system: RAW264.7; assay: Antiinflammatory activity against mouse RAW264.7 cells assessed as inhibition of LPS induced nitrite accumulation at 1 to 5 uM preincubated for 6 hrs followed by LPS challenge measured after 18 hrs by Griess reagent based assay; type: functional, cell-based
Procedure, shortened: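 Cells seeded at 1 × 10^5 cells/ml and grown 24 h, then pretreated 6 h with compound at 1, 2 or 5 µM. LPS 100 ng/ml added for a further 18 h. NO production read as nitrite in the culture medium and compared with the negative control.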

[4] = test system: RAW264.7; assay: Antiinflammatory activity against mouse RAW264.7 cells assessed as inhibition of LPS induced nitric oxide synthase synthesis preincubated for 6 hrs followed by LPS challenge by western blot method; type: functional, cell-based
[5] = test system: RAW264.7; assay: Antiinflammatory activity against mouse RAW264.7 cells assessed as inhibition of LPS induced IL-1alpha production at 5 uM preincubated for 6 hrs followed by LPS challenge measured after 18 hrs; type: functional, cell-based
Procedure, shortened: (§1)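 Cells cultured in DMEM with 10% FBS and 1% penicillin/streptomycin, pretreated 6 h with compound at 5 µM, then LPS 100 ng/ml for 18 h. Lysates mixed with antibody cocktail and incubated overnight on a blocked mouse cytokine array membrane, then streptavidin-HRP with chemiluminescent detection. Relative protein expression taken from densitometry of scanned images.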

[6] = test system: RAW264.7; assay: Antiinflammatory activity against mouse RAW264.7 cells assessed as inhibition of LPS induced SiCAM-1 production at 5 uM preincubated for 6 hrs followed by LPS challenge measured after 18 hrs; type: functional, cell-based; procedure, shortened: as §1
[7] = test system: RAW264.7; assay: Antiinflammatory activity against mouse RAW264.7 cells assessed as inhibition of LPS induced TIMP-1 production at 5 uM preincubated for 6 hrs followed by LPS challenge measured after 18 hrs; type: functional, cell-based; procedure, shortened: as §1
[8] = test system: RAW264.7; assay: Antiinflammatory activity against mouse RAW264.7 cells assessed as inhibition of LPS induced I-TAC production at 5 uM preincubated for 6 hrs followed by LPS challenge measured after 18 hrs; type: functional, cell-based; procedure, shortened: as §1
[9] = test system: RAW264.7; assay: Antiinflammatory activity against mouse RAW264.7 cells assessed as inhibition of LPS induced IL-6 production preincubated for 6 hrs followed by LPS challenge measured after 18 hrs by ELISA method; type: functional, cell-based
Procedure, shortened: (§2)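 Cells plated at 4 × 10^5 per well and left to attach overnight, then pretreated 6 h with compound (1, 2 and 5 µM) before LPS 100 ng/ml for 18 h. IL-6 and TNF-α measured in cell-free supernatants with a mouse ELISA kit, following the kit instructions.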

[10] = test system: RAW264.7; assay: Antiinflammatory activity against mouse RAW264.7 cells assessed as inhibition of LPS induced TNF-alpha production preincubated for 6 hrs followed by LPS challenge measured after 18 hrs by ELISA method; type: functional, cell-based; procedure, shortened: as §2
[11] = biological target: T2, Inhibitor of nuclear factor kappa-B kinase subunit beta (Mus musculus) (UniProt O88351); assay: Inhibition of LPS-induced IKKbeta-mediated NF-kappa-B p65 phosphorylation in mouse RAW264.7 cells preincubated for 6 hrs followed by LPS challenge measured after 30 mins by ELISA method; type: cell-based
T2 sequence (whole entry): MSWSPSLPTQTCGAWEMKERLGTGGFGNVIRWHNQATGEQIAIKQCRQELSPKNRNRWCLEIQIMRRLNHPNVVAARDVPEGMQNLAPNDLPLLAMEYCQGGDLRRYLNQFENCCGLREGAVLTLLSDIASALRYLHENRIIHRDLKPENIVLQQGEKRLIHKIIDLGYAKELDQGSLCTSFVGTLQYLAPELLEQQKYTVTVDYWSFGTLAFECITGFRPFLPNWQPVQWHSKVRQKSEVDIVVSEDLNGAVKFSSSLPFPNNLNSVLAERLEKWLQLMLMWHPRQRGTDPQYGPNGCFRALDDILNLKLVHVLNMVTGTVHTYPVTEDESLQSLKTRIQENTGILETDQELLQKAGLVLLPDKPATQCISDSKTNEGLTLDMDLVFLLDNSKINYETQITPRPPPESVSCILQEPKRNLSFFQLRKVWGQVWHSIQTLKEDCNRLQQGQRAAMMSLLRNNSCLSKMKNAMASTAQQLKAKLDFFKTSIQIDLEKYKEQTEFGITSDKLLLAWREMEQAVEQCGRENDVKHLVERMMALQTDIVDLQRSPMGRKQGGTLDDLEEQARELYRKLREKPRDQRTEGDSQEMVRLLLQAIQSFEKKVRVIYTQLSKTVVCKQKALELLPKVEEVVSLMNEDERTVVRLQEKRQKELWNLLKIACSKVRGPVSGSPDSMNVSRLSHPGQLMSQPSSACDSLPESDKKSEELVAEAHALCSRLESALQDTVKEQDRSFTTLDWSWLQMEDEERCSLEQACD
Procedure, shortened: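 Cells exposed 6 h to compound at 1, 2 and 5 µM, then LPS 100 ng/ml for 30 min. Cytoplasmic phospho-NF-κB p65 measured with an ELISA kit, following the kit instructions.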

[12] = biological target: T2, Inhibitor of nuclear factor kappa-B kinase subunit beta (Mus musculus); assay: Inhibition of LPS induced IKKbeta-mediated NF-kappa-B p65 nuclear translocation in mouse RAW264.7 cells at 5 uM preincubated for 6 hrs followed by LPS challenge measured after 30 mins by DAPI staining based confocal laser scanning microscopic method; type: cell-based
Procedure, shortened: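 Pretreatment 6 h with 5 µM compound, then LPS 100 ng/ml for 30 min. Cells fixed in acetone:methanol 1:1 for 10 min, blocked 1 h at room temperature, and incubated overnight at 4 °C with p-NF-κB antibody (1:50). RITC secondary (1:100) applied 1 h, nuclei stained with DAPI, and slides imaged by confocal laser scanning microscopy.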

[13] = biological target: T2, Inhibitor of nuclear factor kappa-B kinase subunit beta (Mus musculus); assay: Inhibition of LPS-induced IKKbeta phosphorylation in mouse RAW264.7 cells preincubated for 6 hrs followed by LPS challenge measured after 30 mins by Western blot method
[14] = biological target: T2, Inhibitor of nuclear factor kappa-B kinase subunit beta (Mus musculus); assay: Inhibition of LPS-induced IKKbeta-mediated IkappaB-alpha phosphorylation in mouse RAW264.7 cells preincubated for 6 hrs followed by LPS challenge measured after 30 mins by Western blot method

Compound | IC50 [1] [nM] | further results
N#Cc1ccc(-c2ccnc(Nc3ccc(S(=O)(=O)NCCO)cc3)n2)cc1 | 111 | –
CS(=O)(=O)Nc1ccc(Nc2nccc(-c3ccc(Oc4ccccc4[N+](=O)[O-])cc3)n2)cc1 | 320 | –
Nc1ccccc1Oc1ccc(-c2ccnc(Nc3ccccc3)n2)cc1 | 11800 | –
CN(C)c1ccc(Nc2nccc(-c3ccc(Oc4ccccc4N)cc3)n2)cc1 | 28700 | –
Nc1ccccc1Oc1ccc(-c2ccnc(Nc3cccc(S(N)(=O)=O)c3)n2)cc1 | 1600 | –
CC(=O)c1ccc(Nc2nccc(-c3ccc(Oc4ccccc4N)cc3)n2)cc1 | 8100 | –
NS(=O)(=O)c1ccc(Nc2nccc(-c3ccc(Oc4ccccc4[N+](=O)[O-])cc3)n2)cc1 | 34 | –
CC(C)(C)OC(=O)NCCOc1ccc(-c2ccnc(Nc3ccc(S(N)(=O)=O)cc3)n2)cc1 | 138 | –
N#Cc1ccc(-c2ccnc(Nc3ccc(S(N)(=O)=O)cc3)n2)cc1 | 58 | logD [2]: 3.81
COc1ccc(Nc2nccc(-c3ccc(Oc4ccccc4N)cc3)n2)cc1 | 12000 | –
NCCOc1ccc(-c2ccnc(Nc3ccc(S(N)(=O)=O)cc3)n2)cc1 | 65 | logD [2]: 1.39; inhibition [3]: Active
CC(=O)Nc1ccc(Nc2nccc(-c3ccc(Oc4ccccc4N)cc3)n2)cc1 | 4200 | –
Nc1ccccc1Oc1ccc(-c2ccnc(Nc3ccc(S(=O)(=O)Nc4nccs4)cc3)n2)cc1 | 1100 | –
Nc1ccccc1Oc1ccc(-c2ccnc(Nc3ccc(S(N)(=O)=O)cc3)n2)cc1 | 97 | logD [2]: 3.29
CN(C)CCOc1ccc(-c2ccnc(Nc3ccc(S(N)(=O)=O)cc3)n2)cc1 | 79 | inhibition [3]: Active
Nc1ccc(-c2ccnc(Nc3ccc(S(N)(=O)=O)cc3)n2)cc1 | 41 | inhibition [3]: Active; inhibition [4]: Dose-dependent effect; inhibition [5]: Active; inhibition [6]: Active; inhibition [7]: Active; inhibition [8]: Active; inhibition [9]: Dose-dependent effect; inhibition [10]: Dose-dependent effect; inhibition [11]: Dose-dependent effect; inhibition [12]: Active; inhibition [13]: Dose-dependent effect; inhibition [14]: Dose-dependent effect
CCOC(=O)Nc1ccc(Nc2nccc(-c3ccc(Oc4ccccc4[N+](=O)[O-])cc3)n2)cc1 | > 20000 | –
Nc1ccc(-c2ccnc(Nc3ccc(S(=O)(=O)NCCO)cc3)n2)cc1 | 53 | logD [2]: 0.58; inhibition [3]: Active
Cc1ccc(Nc2nccc(-c3ccc(Oc4ccccc4N)cc3)n2)cc1 | > 50000 | –
NS(=O)(=O)c1ccc(Nc2nccc(-c3ccc(Oc4ccccc4)cc3)n2)cc1 | 1520 | –
N#Cc1ccc(Nc2nccc(-c3ccc(Oc4ccccc4N)cc3)n2)cc1 | 6200 | –
COC(=O)Nc1ccc(Nc2nccc(-c3ccc(Oc4ccccc4[N+](=O)[O-])cc3)n2)cc1 | > 20000 | –
N#Cc1cccc(-c2ccnc(Nc3ccc(S(=O)(=O)NCCO)cc3)n2)c1 | 190 | logD [2]: 1.49; inhibition [3]: Active
NS(=O)(=O)c1ccc(Nc2nccc(-c3ccc(Cl)cc3)n2)cc1 | 19 | –
CS(=O)(=O)c1ccc(Nc2nccc(-c3ccc(Oc4ccccc4N)cc3)n2)cc1 | 2700 | –
CNS(=O)(=O)c1ccc(Nc2nccc(-c3ccc(Oc4ccccc4[N+](=O)[O-])cc3)n2)cc1 | 1100 | –
NC(=O)c1ccc(Nc2nccc(-c3ccc(Oc4ccccc4N)cc3)n2)cc1 | 14200 | –
Nc1ccccc1Oc1ccc(-c2ccnc(Nc3ccc(Cl)cc3)n2)cc1 | 34100 | –
Nc1ccccc1Oc1ccc(-c2ccnc(Nc3ccc4ncsc4c3)n2)cc1 | 4600 | –
